Measurements published in ChEMBL document CHEMBL1126560, “Endothelin-1 analogues substituted at both position 18 and 19: highly potent endothelin antagonists with no selectivity for either receptor subtype ETA or ETB” (J Med Chem, 1993).

Assays:
Mus musculus = species: Mus musculus; assay: Compound induced increase in cystolic free ca+2 concentration in murine peritoneal macrophages was measured; type: functional
Method in brief: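 Murine peritoneal macrophages from male ICR mice given ip 10% protease peptone 3 days before, adhered 1.5 h at 37 °C, fura-2 AM loaded (4 μM, 24 °C, 1.5 h). Fura-2 fluorescence ratio (340/380 nm excitation, 505 nm emission) at 37 °C. Compound at 100 nM; rise expressed as % of 100 nM ET-1 response.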

[1] = molecular target: T1, Endothelin receptor type B (Bos taurus, UniProt P28088); assay: Tested for the competitive binding versus [125I]- ET-1 determined in bovine cerebrum membrane for Endothelin B receptor; type: cell membranes
T1 sequence (P28088 whole entry): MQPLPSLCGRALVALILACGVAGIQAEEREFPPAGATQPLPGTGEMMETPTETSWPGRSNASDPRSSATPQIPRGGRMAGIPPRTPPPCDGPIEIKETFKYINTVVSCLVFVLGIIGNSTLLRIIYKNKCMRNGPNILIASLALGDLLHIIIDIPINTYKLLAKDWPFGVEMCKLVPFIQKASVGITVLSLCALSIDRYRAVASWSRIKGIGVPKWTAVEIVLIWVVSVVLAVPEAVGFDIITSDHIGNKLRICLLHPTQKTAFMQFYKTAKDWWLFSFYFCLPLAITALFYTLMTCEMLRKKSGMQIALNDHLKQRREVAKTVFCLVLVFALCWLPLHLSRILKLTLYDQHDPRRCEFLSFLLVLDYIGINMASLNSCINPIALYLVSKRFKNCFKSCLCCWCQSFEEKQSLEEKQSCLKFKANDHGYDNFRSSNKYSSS
Method in brief: (§1)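 Membranes (porcine cardiac ventricle at 12 μg/mL for ETA; bovine cerebrum at 150 μg/mL for ETB) in pH 7.2 Tris/EGTA/Mg acetate/0.1% BSA buffer with protease inhibitors. Incubated with 100 pM [125I]ET-1 and varied compound for 1 h at 25 °C, then filtered and counted by gamma counter. IC50 given as mean ± SEM of ≥3 determinations.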

Endothelin-1 receptor [2] = molecular target: T2, Endothelin-1 receptor (Sus scrofa, UniProt Q29010); assay: ETA receptor antagonist activity was measured by inhibition of ET-1 induced vasoconstriction in isolated porcine coronary artery; type: functional, tissue-based; conditions: read-out: pA2 (converted)
T2 sequence (Q29010 whole entry): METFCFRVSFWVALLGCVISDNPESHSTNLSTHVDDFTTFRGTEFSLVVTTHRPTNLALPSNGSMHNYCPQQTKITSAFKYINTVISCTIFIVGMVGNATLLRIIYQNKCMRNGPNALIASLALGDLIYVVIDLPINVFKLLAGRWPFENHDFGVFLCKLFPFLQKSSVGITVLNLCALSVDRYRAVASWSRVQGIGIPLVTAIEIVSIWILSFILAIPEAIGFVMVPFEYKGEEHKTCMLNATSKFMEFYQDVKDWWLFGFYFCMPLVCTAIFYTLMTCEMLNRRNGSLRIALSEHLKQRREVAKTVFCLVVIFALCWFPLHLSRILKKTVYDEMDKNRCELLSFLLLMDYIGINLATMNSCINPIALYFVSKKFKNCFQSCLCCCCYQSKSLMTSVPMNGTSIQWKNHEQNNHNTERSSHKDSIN
Method in brief: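 Porcine right coronary artery, endothelium-denuded 2 × 5-mm helical strips in Krebs-Henseleit, 95% O2-5% CO2, 37 °C, isometric tension. Compound added 15 min before cumulative ET-1. Tension normalized to 60 mM KCl. pA2 by van Rossum's method; n in parentheses.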

Endothelin-1 receptor [3] = molecular target: T2, Endothelin-1 receptor; assay: Tested for the competitive binding versus [125I]- ET-1 determined in porcine cardiac ventricular membrane for Endothelin A receptor; method in brief: as §1
[4] = molecular target: T3, Endothelin-1 receptor (Sus scrofa) (UniProt Q29010); assay: Endothelin A receptor agonist activity as maximum vasoconstriction in porcine coronary artery; type: functional, tissue-based
T3 sequence (whole entry): T2 sequence (Q29010 whole entry)
Method in brief: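 Porcine right coronary artery, endothelium-denuded helical strips in Krebs-Henseleit, 37 °C, isometric tension. Compound applied cumulatively, up to 1 μM. Maximal contraction expressed as % of 60 mM KCl-induced tension; n in parentheses.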

[5] = molecular target: Endothelin receptor, ET-A/ET-B (Homo sapiens) (UniProt P24530+P25101); assay: Antagonism of sarafotoxin S6c-induced vasoconstriction in rabbit pulmonary artery at both ETA and ETB receptors; type: functional; conditions: Oryctolagus cuniculus; target entry is the homologue from another species
Method in brief: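 Rabbit pulmonary artery, endothelium-denuded 5-mm rings in Krebs-Henseleit, 95% O2-5% CO2, 37 °C, isometric tension. Compound added 15 min before cumulative sarafotoxin S6c. Tension normalized to 60 mM KCl response. Antagonism given as pA2 (van Rossum) or pD2' value; n in parentheses.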

Endothelin receptor, ET-A/ET-B (Homo sapiens), sequence (P24530 whole entry, looked up): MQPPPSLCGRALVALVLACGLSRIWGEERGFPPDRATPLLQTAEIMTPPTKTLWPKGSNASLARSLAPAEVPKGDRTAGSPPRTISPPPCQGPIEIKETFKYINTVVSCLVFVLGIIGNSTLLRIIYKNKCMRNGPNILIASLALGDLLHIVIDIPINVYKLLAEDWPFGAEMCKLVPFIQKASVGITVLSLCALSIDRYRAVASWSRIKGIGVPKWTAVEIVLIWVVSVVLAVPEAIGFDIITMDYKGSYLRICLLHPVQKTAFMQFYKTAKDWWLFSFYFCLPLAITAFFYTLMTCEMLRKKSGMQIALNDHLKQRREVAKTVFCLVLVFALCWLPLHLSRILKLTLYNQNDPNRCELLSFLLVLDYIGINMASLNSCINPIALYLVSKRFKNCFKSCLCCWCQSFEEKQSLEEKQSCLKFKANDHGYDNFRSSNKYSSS
Endothelin receptor, ET-A/ET-B (Homo sapiens), sequence (P25101 whole entry, looked up): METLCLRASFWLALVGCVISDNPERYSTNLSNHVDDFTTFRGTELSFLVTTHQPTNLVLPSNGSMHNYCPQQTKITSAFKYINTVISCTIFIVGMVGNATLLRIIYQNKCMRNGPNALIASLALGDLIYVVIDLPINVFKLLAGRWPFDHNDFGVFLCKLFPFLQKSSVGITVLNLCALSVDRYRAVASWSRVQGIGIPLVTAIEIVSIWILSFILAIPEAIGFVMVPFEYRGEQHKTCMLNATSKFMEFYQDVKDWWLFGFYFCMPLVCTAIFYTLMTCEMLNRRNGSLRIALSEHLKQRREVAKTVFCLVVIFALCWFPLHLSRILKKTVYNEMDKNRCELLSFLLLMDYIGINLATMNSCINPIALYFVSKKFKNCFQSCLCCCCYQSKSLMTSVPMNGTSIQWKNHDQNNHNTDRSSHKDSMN

CC[C@H](C)[C@H](NC(=O)[C@H](CC(C)(C)C)NC(=O)[C@@H](NC(=O)[C@H](CC(C)C)NC(=O)[C@H](Cc1c[nH]cn1)NC(=O)[C@@H]1CSSC[C@H](N)C(=O)N[C@@H](CO)C(=O)N[C@H]2CSSC[C@H](NC(=O)[C@H](CCC(=O)O)NC(=O)[C@H](CCCCN)NC(=O)[C@H](CC(=O)O)NC(=O)[C@H](CCSC)NC(=O)[C@H](CC(C)C)NC(=O)[C@H](CO)NC(=O)[C@H](CO)NC2=O)C(=O)N[C@@H](C(C)C)C(=O)N[C@@H](Cc2ccc(O)cc2)C(=O)N[C@@H](Cc2ccccc2)C(=O)N1)[C@@H](C)O)C(=O)N[C@@H](Cc1c[nH]c2ccccc12)C(=O)O
[Ca2+] increase (Mus musculus): 0

CC[C@H](C)[C@H](NC(=O)[C@H](CC(C)C)NC(=O)[C@@H](NC(=O)[C@H](CC(C)C)NC(=O)[C@H](Cc1c[nH]cn1)NC(=O)[C@@H]1CSSC[C@H](N)C(=O)N[C@@H](CO)C(=O)N[C@H]2CSSC[C@H](NC(=O)[C@H](CCC(=O)O)NC(=O)[C@H](CCCCN)NC(=O)[C@H](CC(=O)O)NC(=O)[C@H](CCSC)NC(=O)[C@H](CC(C)C)NC(=O)[C@H](CO)NC(=O)[C@H](CO)NC2=O)C(=O)N[C@@H](C(C)C)C(=O)N[C@@H](Cc2ccc(O)cc2)C(=O)N[C@@H](Cc2ccccc2)C(=O)N1)[C@@H](C)O)C(=O)N[C@@H](Cc1c[nH]c2ccccc12)C(=O)O [listing 1 of 2 here]
[Ca2+] increase (Mus musculus): 28

CC[C@H](C)[C@H](NC(=O)[C@H](CC(C)C)NC(=O)[C@H](CC(C)C)NC(=O)[C@H](Cc1cnc[nH]1)NC(=O)[C@@H]1CSSC[C@H](N)C(=O)N[C@@H](CO)C(=O)N[C@H]2CSSC[C@H](NC(=O)[C@H](CCC(=O)O)NC(=O)[C@H](CCCCN)NC(=O)[C@H](CC(=O)O)NC(=O)[C@H](CCSC)NC(=O)[C@H](CC(C)C)NC(=O)[C@H](CO)NC(=O)[C@H](CO)NC2=O)C(=O)N[C@@H](C(C)C)C(=O)N[C@@H](Cc2ccc(O)cc2)C(=O)N[C@@H](Cc2ccccc2)C(=O)N1)C(=O)N[C@H](C(=O)N[C@@H](Cc1c[nH]c2ccccc12)C(=O)O)[C@@H](C)CC
IC50 [1]: 0.45 nM | Kb (Endothelin-1 receptor [2]): 5010 nM | IC50 (Endothelin-1 receptor [3]): 8.6 nM

CC[C@H](C)[C@H](NC(=O)[C@H](CC1CCCCC1)NC(=O)[C@@H](NC(=O)[C@H](CC(C)C)NC(=O)[C@H](Cc1c[nH]cn1)NC(=O)[C@@H]1CSSC[C@H](N)C(=O)N[C@@H](CO)C(=O)N[C@H]2CSSC[C@H](NC(=O)[C@H](CCC(=O)O)NC(=O)[C@H](CCCCN)NC(=O)[C@H](CC(=O)O)NC(=O)[C@H](CCSC)NC(=O)[C@H](CC(C)C)NC(=O)[C@H](CO)NC(=O)[C@H](CO)NC2=O)C(=O)N[C@@H](C(C)C)C(=O)N[C@@H](Cc2ccc(O)cc2)C(=O)N[C@@H](Cc2ccccc2)C(=O)N1)[C@@H](C)O)C(=O)N[C@@H](Cc1c[nH]c2ccccc12)C(=O)O [listing 1 of 2 here]
[Ca2+] increase (Mus musculus): 10

CC[C@H](C)[C@H](NC(=O)[C@H](CC1CCCCC1)NC(=O)[C@@H](NC(=O)[C@H](CC(C)C)NC(=O)[C@H](Cc1c[nH]cn1)NC(=O)[C@@H]1CSSC[C@H](N)C(=O)N[C@@H](CO)C(=O)N[C@H]2CSSC[C@H](NC(=O)[C@H](CCC(=O)O)NC(=O)[C@H](CCCCN)NC(=O)[C@H](CC(=O)O)NC(=O)[C@H](CCSC)NC(=O)[C@H](CC(C)C)NC(=O)[C@H](CO)NC(=O)[C@H](CO)NC2=O)C(=O)N[C@@H](C(C)C)C(=O)N[C@@H](Cc2ccc(O)cc2)C(=O)N[C@@H](Cc2ccccc2)C(=O)N1)[C@@H](C)O)C(=O)N[C@@H](Cc1c[nH]c2ccccc12)C(=O)O [listing 2 of 2 here]
IC50 [1]: 0.42 nM | Kb (Endothelin-1 receptor [2]): 20 nM | IC50 (Endothelin-1 receptor [3]): 0.61 nM

CC[C@H](C)[C@H](NC(=O)[C@H](CC(=O)O)NC(=O)[C@H](CC(C)C)NC(=O)[C@H](Cc1c[nH]cn1)NC(=O)[C@@H]1CSSC[C@H](N)C(=O)N[C@@H](CO)C(=O)N[C@H]2CSSC[C@H](NC(=O)[C@H](CCC(=O)O)NC(=O)[C@H](CCCCN)NC(=O)[C@H](CC(=O)O)NC(=O)[C@H](CCSC)NC(=O)[C@H](CC(C)C)NC(=O)[C@H](CO)NC(=O)[C@H](CO)NC2=O)C(=O)N[C@@H](C(C)C)C(=O)N[C@@H](Cc2ccc(O)cc2)C(=O)N[C@@H](Cc2ccccc2)C(=O)N1)C(=O)N[C@H](C(=O)N[C@@H](Cc1c[nH]c2ccccc12)C(=O)O)[C@@H](C)CC [ENDOTHELIN]
IC50 [1]: 0.12 nM | [Ca2+] increase (Mus musculus): 100 | IC50 (Endothelin-1 receptor [3]): 0.15 nM

CC[C@H](C)[C@H](NC(=O)[C@H](CC1CCCCC1)NC(=O)[C@@H](NC(=O)[C@H](CC(C)C)NC(=O)[C@H](Cc1c[nH]cn1)NC(=O)[C@@H]1CSSC[C@@H](N)C(=O)N[C@@H](CO)C(=O)N[C@@H]2CSSC[C@H](NC(=O)[C@H](CCC(=O)O)NC(=O)[C@@H](CCCCN)NC(=O)[C@@H](CC(=O)O)NC(=O)[C@@H](CCSC)NC(=O)[C@H](CC(C)C)NC(=O)[C@@H](CO)NC(=O)[C@H](CO)NC2=O)C(=O)N[C@@H](C(C)C)C(=O)N[C@H](Cc2ccc(O)cc2)C(=O)N[C@@H](Cc2ccccc2)C(=O)N1)[C@@H](C)O)C(=O)N[C@@H](Cc1c[nH]c2ccccc12)C(=O)O
Max vasoconstriction [4]: 2 | pD2 [5]: 7.8

CC[C@H](C)[C@H](NC(=O)[C@H](CC(C)C)NC(=O)[C@@H](NC(=O)[C@H](CC(C)C)NC(=O)[C@H](Cc1c[nH]cn1)NC(=O)[C@@H]1CSSC[C@H](N)C(=O)N[C@@H](CO)C(=O)N[C@H]2CSSC[C@H](NC(=O)[C@H](CCC(=O)O)NC(=O)[C@H](CCCCN)NC(=O)[C@H](CC(=O)O)NC(=O)[C@H](CCSC)NC(=O)[C@H](CC(C)C)NC(=O)[C@H](CO)NC(=O)[C@H](CO)NC2=O)C(=O)N[C@@H](C(C)C)C(=O)N[C@@H](Cc2ccc(O)cc2)C(=O)N[C@@H](Cc2ccccc2)C(=O)N1)[C@@H](C)O)C(=O)N[C@@H](Cc1c[nH]c2ccccc12)C(=O)O [listing 2 of 2 here]
IC50 [1]: 0.17 nM | Kb (Endothelin-1 receptor [2]): 20 nM | IC50 (Endothelin-1 receptor [3]): 0.42 nM

CC[C@H](C)[C@H](NC(=O)[C@@H](NC(=O)[C@H](CC(C)C)NC(=O)[C@H](Cc1c[nH]cn1)NC(=O)[C@@H]1CSSC[C@H](N)C(=O)N[C@@H](CO)C(=O)N[C@H]2CSSC[C@H](NC(=O)[C@H](CCC(=O)O)NC(=O)[C@H](CCCCN)NC(=O)[C@H](CC(=O)O)NC(=O)[C@H](CCSC)NC(=O)[C@H](CC(C)C)NC(=O)[C@H](CO)NC(=O)[C@H](CO)NC2=O)C(=O)N[C@@H](C(C)C)C(=O)N[C@@H](Cc2ccc(O)cc2)C(=O)N[C@@H](Cc2ccccc2)C(=O)N1)[C@@H](C)O)C(=O)N[C@H](C(=O)N[C@@H](Cc1c[nH]c2ccccc12)C(=O)O)[C@@H](C)CC
IC50 [1]: 0.33 nM | IC50 (Endothelin-1 receptor [3]): 0.19 nM

CC[C@H](C)[C@H](NC(=O)[C@H](CC(=O)O)NC(=O)[C@H](CC(C)C)NC(=O)[C@H](Cc1c[nH]cn1)NC(=O)[C@@H]1CSSC[C@H](NC(=O)[C@H](CCC(=O)O)NC(=O)[C@H](CCCCN)NC(=O)[C@H](CC(=O)O)NC(=O)[C@H](CCSC)NC(=O)[C@H](CC(C)C)NC(=O)[C@H](CO)NC(=O)[C@H](CO)NC(=O)[C@@H]2CSSC[C@H](N)C(=O)N[C@@H](CO)C(=O)N2)C(=O)N[C@@H](C(C)C)C(=O)N[C@@H](Cc2ccc(O)cc2)C(=O)N[C@@H](Cc2ccccc2)C(=O)N1)C(=O)N[C@H](C(=O)N[C@@H](Cc1c[nH]c2ccccc12)C(=O)O)[C@@H](C)CC
[Ca2+] increase (Mus musculus): 100
